Published values gathered from unrelated publications.
Target: MAP kinase-activated protein kinase 5 (MAPKAPK5, Homo sapiens, UniProt Q8IW41)
One construct used (Q8IW41 1-473): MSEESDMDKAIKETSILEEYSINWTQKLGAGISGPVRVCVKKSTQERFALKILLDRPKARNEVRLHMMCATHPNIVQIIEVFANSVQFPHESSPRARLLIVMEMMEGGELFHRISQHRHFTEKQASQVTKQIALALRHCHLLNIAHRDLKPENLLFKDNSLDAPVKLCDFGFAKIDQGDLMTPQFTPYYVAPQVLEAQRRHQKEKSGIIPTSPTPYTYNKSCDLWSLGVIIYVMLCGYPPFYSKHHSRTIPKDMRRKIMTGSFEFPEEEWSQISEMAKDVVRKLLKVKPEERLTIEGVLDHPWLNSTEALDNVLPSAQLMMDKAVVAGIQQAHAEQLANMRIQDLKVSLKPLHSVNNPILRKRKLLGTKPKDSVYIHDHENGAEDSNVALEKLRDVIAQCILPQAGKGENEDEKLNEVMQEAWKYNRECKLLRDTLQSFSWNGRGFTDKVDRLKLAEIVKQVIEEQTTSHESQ

SMILES | assay | setting | remaining binding
C[C@H]1CCN(c2nccc(-c3cnn4ncccc34)n2)C1 | binding | 1 µM | 69%
O=C(NCCCN1CCOCC1)c1ccc(Nc2ncc(Cl)c(-c3ccc(Cl)s3)n2)cc1 | binding, competition with immobilised ligand | 1 µM | 100%
COc1cnc(Nc2cccc(S(N)(=O)=O)c2)nc1N1CCN(c2ccccc2)C(=O)C1 | binding, competition with immobilised ligand | 1 µM | 100%
O=C(Nc1ccc(Oc2ccc(F)cc2)cc1)N1CCc2ncccc2[C@H]1c1ccc(F)cc1 | cell-free assay, competition with immobilised ligand | 1 µM | 75%
CN(CCCC(F)(F)F)c1nccc(-c2cnn3ncccc23)n1 | binding | 1 µM | 100%
O=C(c1ccc(Nc2nccc(-c3cc4ccccc4s3)n2)cc1)N1CCC(N2CCCC2)CC1 | binding, competition with immobilised ligand | 1 µM | 96%
c1cnn2ncc(-c3ccnc(N4CCC45COC5)n3)c2c1 | binding | 1 µM | 74%
CS(=O)(=O)c1cc(C2(NC(=O)c3cncc4c3cnn4-c3ccc(F)cc3)CC2)ccn1 | cell-free assay, competition with immobilised ligand | 1 µM | 87%
CCN1CCN(Cc2ccc(C(=O)Nc3ccc(C)c(Oc4ccc5c(c4)CC(=O)N5)c3)cc2C(F)(F)F)CC1 | binding, competition with immobilised ligand | 1 µM | 100%
N[C@@H]1CCN(c2nccc(-c3cnn4ncccc34)n2)C1 | binding | 1 µM | 100%
CNC(=O)[C@@H]1CC[C@@H](n2c(-c3ccc4cnccc4c3)nc3ccc(C(=O)NCc4cccc(C(N)=O)c4)cc32)C1 | binding, competition with immobilised ligand | 1 µM | 100%
Cn1cc(Cl)c2c(Oc3c(F)cc(Nc4cc(Cl)nc(N)n4)cc3F)ccnc21 | cell-free assay, competition with immobilised ligand | 0.1 µM | 100%
COc1ncc2cc3ccccc3nc2c1C#N | cell-free assay, competition with immobilised ligand | 5 µM | 83%
O=S(=O)(NC1CCC(c2cc(F)ccc2F)(S(=O)(=O)c2ccc(Cl)cc2)CC1)C(F)(F)F (stereo not shown) | cell-free assay, competition with immobilised ligand | 1 µM | 93%
O=C(Nc1c[nH]nc1C(=O)NC1CCNCC1)c1cc(F)cc(F)c1 | binding, competition with immobilised ligand | 1 µM | 94%
C[C@H](c1cccc(C#N)c1)n1cc(Cl)cc(C(N)=O)c1=N | cell-free assay, competition with immobilised ligand | 1 µM | 84%
C[C@@H](c1ccc(-n2cnc3c(N)ncnc32)cc1)N1CCc2nn(C)c(Cc3ccccc3)c2C1=O | binding, competition with immobilised ligand | 0.1 µM | 76%
C[C@H](c1ccnc(Nc2nc3ccc(-c4cc(N(C)C)ncn4)cc3[nH]2)c1)N1CCN(C(=O)CC(F)(F)F)CC1 | cell-free assay, competition with immobilised ligand | 0.1 µM | 86%
CN(c1nccc(-c2cnn3ncccc23)n1)C1CC1 | binding | 1 µM | 99%
